Published values collected from several papers.
Lines come from different studies, so protocols differ.
Target: Serine/threonine-protein kinase N2 (PKN2, Homo sapiens, UniProt Q16513)

| Compound | effect on | mode | method | cell line | concentration | endpoint | value |
| --- | --- | --- | --- | --- | --- | --- | --- |
| CCCOc1ccc([C@H]2[C@H](C(=O)O)[C@@H](c3ccc4c(c3)OCO4)CN2CC(=O)Nc2c(CC)cccc2CC)cc1 | cell-free assay | – | competition with immobilised ligand | – | 1 µM | remaining binding | 100% |
| CCN(CC)CCNC(=O)c1c(C)[nH]c(/C=C2\C(=O)Nc3ccc(F)cc32)c1C | enzyme activity | inhibitor | – | – | 0.3 µM | inhibition | 24% |
| Cc1cc(NC(=O)c2cccc3cc(-c4cccc5[nH]nc(N)c45)ccc23)ccc1F | enzyme activity | inhibitor | – | – | 0.1 µM | activity vs control | 101% |
| O=C1NC(=O)c2cc(Nc3ccc(F)cc3)c(Nc3ccc(F)cc3)cc21 | cell-free assay | – | – | – | 0.5 µM | remaining signal | 102% |
| COc1cc(/C=C/C(=O)CC(=O)/C=C/c2ccc(O)c(OC)c2)ccc1O | enzyme activity | inhibitor | – | – | 1 µM | activity vs control | 114% |
| O=C(NS(=O)(=O)c1ccc(NCC2CCOCC2)c([N+](=O)[O-])c1)c1ccc(N2CCN(Cc3ccc(C(F)(F)F)cc3-c3ccc(Cl)cc3)CC2)cc1Oc1cnc2[nH]ccc2c1 | cell-free assay | – | competition with immobilised ligand | – | 1 µM | remaining binding | 93% |
| CCCOc1ccc(OC)c(F)c1C(=O)c1ccc(C(=O)N[C@@H]2CNC[C@H]2NC(=O)c2ccc3[nH]ncc3c2)cc1 | enzyme activity | inhibitor | – | – | 0.5 µM | remaining activity | 14% |
| Nc1nc(NC2CCCCC2)sc1C(=O)c1ccccc1 | enzyme activity | inhibitor | – | – | 10 µM | remaining activity | 98% |
| CN(C(=O)c1ccccc1)c1cc(N(C)c2ccc3c(c2)CCc2ccc(C(=O)NCCN4CCOCC4)cc2C3=O)ccc1F | cell-free assay | – | competition with immobilised ligand | – | 1 µM | remaining binding | 53% |
| Nc1ncnc2occ(-c3ccc(NC(=O)Nc4cc(C(F)(F)F)ccc4F)cc3)c12 | cell-free assay | inhibitor | – | – | 20 µM | remaining signal | 58% |
| CN1CCC2(CC1)NC(=O)c1c(c3ccc(Cl)c(Cl)c3n1C)C2C#N (racemic) | thermal stability | – | DSF | – | 10 µM | ΔTm | 2.5 °C |
| CCCCNc1ncc2c(-c3ccc(F)cc3)nn(C[C@H]3CC[C@H](N)CC3)c2n1 | target engagement in cells | inhibitor | chemoproteomics | – | 20 mM | inhibition | 2.9% |
| CC(=O)N1CCC(c2ccc(C(=O)NC3=NCCN3)cc2C(F)(F)F)CC1 | cell-free assay | – | competition with immobilised ligand | – | 1 µM | remaining binding | 100% |
| CNCc1ccc(-c2cc(-c3nc(-c4ccc(S(=O)(=O)C(C)C)cc4)cnc3N)on2)cc1 | enzyme activity | inhibitor | – | – | 2 µM | inhibition | 82% |
| CC(=O)C1=C(C)N(c2cccc(C(F)(F)F)c2)C(=O)N[C@@H]1c1ccc(C#N)nc1 | cell-free assay | – | competition with immobilised ligand | – | 1 µM | remaining binding | 96.3% |
| COc1cc(-c2cc(-c3ccc(N4CCNCC4)cc3)cnc2C)cc(OC)c1OC | enzyme activity | inhibitor | – | – | 1 µM | inhibition | 1% |
| Cc1sc(C(=O)NC2COC2)cc1-n1cc(NC(=O)Nc2c(F)cccc2Cl)cn1 | enzyme activity | inhibitor | – | – | 10 µM | remaining activity | 87.1% |
| CN(C)c1ncnc(-c2ccc3nc(Nc4cc(CN5CCN(C(=O)CC(F)(F)F)CC5)ccn4)[nH]c3c2)c1Cl | cell-free assay | – | competition with immobilised ligand | – | 1 µM | remaining binding | 85% |
| CNc1cc(Oc2cc(C(=O)Nc3cc(N4CCN(C)CC4)cc(C(F)(F)F)c3)ccc2C)ncn1 | target engagement in cells | inhibitor | chemoproteomics | Huh-7 | 1 µM | inhibition | -99.7% |
